Laboratory results taken from ChEMBL document CHEMBL2169827, “4-Oxo-1,4-dihydropyridines as selective CB₂ cannabinoid receptor ligands. Part 2: discovery of new agonists endowed with protective effect against experimental colitis” (J Med Chem, 2012).
Activity calls are given as the source filed them. The rule behind the calls is not given here.

Legend:
[1] = molecular target: T1, Cannabinoid receptor 1 (Homo sapiens, UniProt P21554); test: Displacement of [3H]-CP55940 from human recombinant CB1 receptor expressed in CHO cells membrane by scintillation counting; assay type: cell membranes
T1 sequence (P21554 whole entry): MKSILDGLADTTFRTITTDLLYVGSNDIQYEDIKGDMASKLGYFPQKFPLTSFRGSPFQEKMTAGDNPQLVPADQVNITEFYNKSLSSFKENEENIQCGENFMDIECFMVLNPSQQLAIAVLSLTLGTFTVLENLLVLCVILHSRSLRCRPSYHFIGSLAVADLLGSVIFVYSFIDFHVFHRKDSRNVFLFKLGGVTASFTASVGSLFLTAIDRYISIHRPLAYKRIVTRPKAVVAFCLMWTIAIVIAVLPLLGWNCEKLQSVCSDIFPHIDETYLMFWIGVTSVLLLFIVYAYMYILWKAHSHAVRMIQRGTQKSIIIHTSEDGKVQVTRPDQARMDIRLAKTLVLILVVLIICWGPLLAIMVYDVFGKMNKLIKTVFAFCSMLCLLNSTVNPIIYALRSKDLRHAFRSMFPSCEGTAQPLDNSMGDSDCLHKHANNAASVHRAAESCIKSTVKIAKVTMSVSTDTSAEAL

[2] = molecular target: T2, Cannabinoid receptor 2 (Homo sapiens, UniProt P34972); test: Displacement of [3H]-CP55940 from human recombinant CB2 receptor expressed in CHO cells membrane by scintillation counting; assay type: cell membranes
T2 sequence (P34972 whole entry): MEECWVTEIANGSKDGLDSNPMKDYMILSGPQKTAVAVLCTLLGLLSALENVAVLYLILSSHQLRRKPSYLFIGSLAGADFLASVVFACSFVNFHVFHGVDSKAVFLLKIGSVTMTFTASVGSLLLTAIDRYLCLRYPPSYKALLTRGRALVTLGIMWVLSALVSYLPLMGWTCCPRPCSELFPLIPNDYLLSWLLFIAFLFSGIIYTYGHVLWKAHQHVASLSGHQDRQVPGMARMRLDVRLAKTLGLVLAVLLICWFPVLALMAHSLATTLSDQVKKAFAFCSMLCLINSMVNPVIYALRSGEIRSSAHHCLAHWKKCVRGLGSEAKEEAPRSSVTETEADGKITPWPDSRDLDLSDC

[3] = molecular target: T1, Cannabinoid receptor 1; test: Displacement of [3H]-CP55940 from human recombinant CB1 receptor expressed in CHO cells membrane at 1 uM by scintillation counting; assay type: cell membranes
Procedure, shortened: (§1)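 Competitive radioligand displacement with [3H]-CP-55,940 at human CB1 or CB2; single-point screen at 1 μM, specific displacement recorded.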

[4] = molecular target: T2, Cannabinoid receptor 2; test: Displacement of [3H]-CP55940 from human recombinant CB2 receptor expressed in CHO cells membrane at 1 uM by scintillation counting; assay type: cell membranes; procedure, shortened: as §1
[5] = molecular target: T2, Cannabinoid receptor 2; test: Agonist activity at human recombinant CB2 receptor expressed in CHO cells membrane by [35S]-GTPgammaS assay; assay type: functional, cell membranes
[6] = species on record: Homo sapiens; test: Selectivity index, ratio of Ki for human recombinant CB1 receptor to KI for human recombinant CB2 receptor
Procedure, shortened: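 Ki at hCB1 and hCB2 from [3H]-CP-55,940 competitive displacement; ratio CB1 Ki/CB2 Ki. Ki at CB1 determined only when 1 μM screen gave >60% displacement.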

[7] = system: Mus musculus; test: Anticolitis activity in TNBS-induced C57Bl6 mouse experimental colitis model assessed as reduction colitis macroscopic scores at 10 mg/kg, ip qd dosed 3 days before colitis induction; assay type: functional; parameters: scale not given: the % may be the effect or the level left; conditions: route intraperitoneal
Procedure, shortened: (§2)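 TNBS colitis in mice; test agent given ip once daily at 10 mg/kg; mice killed three days after TNBS and colon inflammation parameters assessed; 10 mice per group, mean ± SEM, compared with TNBS plus vehicle.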

[8] = system: Mus musculus; test: Anticolitis activity in TNBS-induced C57Bl6 mouse experimental colitis model assessed as reduction colitis histological scores at 10 mg/kg, ip qd dosed 3 days before colitis induction (reference value: 4.9 score); assay type: functional; conditions: route intraperitoneal; procedure, shortened: as §2
[9] = system: Mus musculus; test: Anticolitis activity in TNBS-induced C57Bl6 mouse experimental colitis model assessed as MPO activity at 10 mg/kg, ip qd dosed 3 days before colitis induction (reference value: 73.7%) score); assay type: functional; conditions: route intraperitoneal; procedure, shortened: as §2
[10] = system: Mus musculus; test: Effect on TNFalpha mRNA expression in TNBS-induced C57Bl6 mouse experimental colitis model at 10 mg/kg, ip qd dosed 3 days before colitis induction by real-time PCR method; assay type: functional, organism-based; parameters: dose 10 mg/kg; procedure, shortened: as §2
[11] = system: Mus musculus; test: Effect on IL-1beta mRNA expression in TNBS-induced C57Bl6 mouse experimental colitis model at 10 mg/kg, ip qd dosed 3 days before colitis induction by real-time PCR method; assay type: functional, organism-based; parameters: dose 10 mg/kg; procedure, shortened: as §2
[12] = Fraction unbound in human plasma at 37 degC by equilibrium dialysis method; assay type: ADME, cell-free
Procedure, shortened: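 Plasma protein binding by equilibrium dialysis at 37 °C; free fraction reported.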

[13] = Permeability from apical to basolateral side in human Caco2 cells at 10 uM incubated for 60 mins; assay type: ADME, cell-based; conditions: Caco-2, read-out: permeability
Procedure, shortened: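 Caco-2 permeability: compound at 10 μM, samples at 0 and 60 min.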

[14] = molecular target: MDR1 (ABCB1, P-glycoprotein) (Homo sapiens, UniProt P08183); test: Inhibition of MDR1 expressed in MDCK2 cells at 10 uM by calcein AM accumulation assay; assay type: cell-based, MDCK-II; conditions: dog, MDCK2 cells expressing MDR1, probe calcein AM
Chain of MDR1 (ABCB1, P-glycoprotein) (P08183 whole entry): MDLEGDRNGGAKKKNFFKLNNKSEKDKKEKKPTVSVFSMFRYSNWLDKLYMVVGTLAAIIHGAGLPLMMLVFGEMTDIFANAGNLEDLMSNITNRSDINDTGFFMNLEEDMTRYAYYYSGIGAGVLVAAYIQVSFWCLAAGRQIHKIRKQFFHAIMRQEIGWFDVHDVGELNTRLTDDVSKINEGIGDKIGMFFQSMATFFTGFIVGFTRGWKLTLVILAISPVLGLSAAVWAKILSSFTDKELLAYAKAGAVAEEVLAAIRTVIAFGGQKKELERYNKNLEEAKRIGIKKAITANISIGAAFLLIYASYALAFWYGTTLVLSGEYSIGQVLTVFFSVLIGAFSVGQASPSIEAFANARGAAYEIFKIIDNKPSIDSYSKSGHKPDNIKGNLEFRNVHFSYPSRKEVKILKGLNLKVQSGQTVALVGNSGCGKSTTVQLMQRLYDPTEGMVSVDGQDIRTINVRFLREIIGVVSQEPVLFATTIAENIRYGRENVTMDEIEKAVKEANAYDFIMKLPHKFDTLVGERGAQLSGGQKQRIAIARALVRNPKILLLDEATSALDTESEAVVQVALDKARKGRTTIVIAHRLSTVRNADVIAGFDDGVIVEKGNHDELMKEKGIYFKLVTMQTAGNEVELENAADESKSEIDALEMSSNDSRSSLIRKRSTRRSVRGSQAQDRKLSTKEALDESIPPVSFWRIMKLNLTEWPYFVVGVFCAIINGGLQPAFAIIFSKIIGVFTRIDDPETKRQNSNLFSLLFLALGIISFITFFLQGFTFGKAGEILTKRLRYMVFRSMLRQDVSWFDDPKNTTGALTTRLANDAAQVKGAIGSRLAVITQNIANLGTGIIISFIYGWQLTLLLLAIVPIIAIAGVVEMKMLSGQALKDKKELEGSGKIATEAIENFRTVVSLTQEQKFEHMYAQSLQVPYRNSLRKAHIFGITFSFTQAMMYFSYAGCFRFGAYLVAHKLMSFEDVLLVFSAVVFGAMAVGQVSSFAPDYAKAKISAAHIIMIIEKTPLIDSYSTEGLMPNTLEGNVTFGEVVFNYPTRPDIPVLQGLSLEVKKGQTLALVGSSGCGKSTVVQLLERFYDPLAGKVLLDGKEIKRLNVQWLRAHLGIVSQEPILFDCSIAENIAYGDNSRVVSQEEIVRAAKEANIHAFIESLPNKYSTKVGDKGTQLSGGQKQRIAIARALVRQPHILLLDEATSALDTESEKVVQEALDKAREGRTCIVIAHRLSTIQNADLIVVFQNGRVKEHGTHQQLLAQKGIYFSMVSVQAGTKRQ
Procedure, shortened: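 P-gp interaction tested in MDR1-MDCKII cells via cellular uptake of calcein AM.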

[15] = Stability in human liver microsomes assessed as compound remaining at 1 uM incubated for 60 mins; assay type: ADME, Microsome; conditions: read-out: Stability
Procedure, shortened: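 Incubation at 1 μM with human liver microsomes (0.3 mg/mL), 0 and 60 min; percent parent remaining at 60 min.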

[16] = Intrinsic clearance in mouse liver microsomes at 1 uM; assay type: ADME, Microsome; conditions: read-out: CLH

| SMILES | Ki [1] [nM] | Ki [2] [nM] | Activity [3] [%] | Activity [4] [%] | EC50 [5] [nM] | Activity [7] [%] | also measured |
| --- | --- | --- | --- | --- | --- | --- | --- |
| CCCCCn1cc(C(=O)NC2C3CC4CC(C3)CC2C4)c(=O)cc1C (stereo unspecified) | > 1000 | 0.26 | > 60 | > 60 | 38.4 | 74.9 | Ratio Ki [6]: > 3850 |
| CCCCCn1cc(C(=O)NCC23CC4CC(CC(C4)C2)C3)c(=O)cc1C | > 1000 | 15.2 | > 60 | > 60 | 53.1 | 55.9 | Ratio Ki [6]: > 10 |
| CCCCCn1cc(C(=O)NCC2CC2)c(=O)cc1C(C)(C)C | 176 | 14.1 | > 60 | > 60 | 27.8 | 74.9 | Ratio Ki [6]: > 10 |
| CCCCCn1cc(C(=O)NC23CC4CC(CC(C4)C2)C3)c(=O)c(C2CC2)c1C | 105 | 13.4 | > 60 | > 60 | 88.5 |  |  |
| CCCCCn1cc(C(=O)Nc2ccccc2)c(=O)cc1C(C)(C)C | 87.9 | 9.2 | > 60 | > 60 | 8.3 |  |  |
| CCCCCn1cc(C(=O)NC23CC4CC(CC(C4)C2)C3)c(=O)c(-c2ccncc2)c1C | > 1000 | 36.5 | > 60 | > 60 | 114 | 61.4 | Activity [8]: 3.1; Activity [9]: 34.1%; Activity [10]: inactive; Activity [11]: inactive; fraction unbound [12]: 0.07; Papp A→B at 1 h, 10 µM [13]: 49.9 ×10⁻⁶ cm/s; inhibition at 10 µM [14]: 33.7%; remaining at 1 h, 1 µM [15]: 1%; microsomal CLint at 1 µM [16]: > 200 µL/min/mg; Ratio Ki [6]: > 10 |
| CCCCCn1cc(C(=O)NC(C)C23CC4CC(CC(C4)C2)C3)c(=O)cc1C (racemic) | > 1000 | 6.4 | > 60 | > 60 | 84.2 | 74.9 | Ratio Ki [6]: > 10 |
| CCCCCn1cc(C(=O)NN2CCCCC2)c(=O)cc1C |  | > 1000 | > 60 | > 60 |  |  |  |
| CCCCCn1cc(C(=O)NC(C)C)c(=O)cc1C |  | > 1000 | > 60 | > 60 |  |  |  |
| CCCCCn1cc(C(=O)NC23CC4CC(CC(C4)C2)C3)c(=O)c(-c2cccc(C(C)=O)c2)c1C |  | > 1000 | > 60 | > 60 |  |  |  |
| COC(Cn1cc(C(=O)NC23CC4CC(CC(C4)C2)C3)c(=O)cc1C)OC |  | > 1000 | > 60 | > 60 |  |  |  |
| Cc1cc(=O)c(C(=O)NC23CC4CC(CC(C4)C2)C3)cn1CC1OCCO1 |  | > 1000 | > 60 | > 60 |  |  |  |
| CCCCCn1cc(C(=O)NC2C3CC4CC(C3)CC2C4)c(=O)cc1C(C)(C)C (stereo unspecified) | 562 | 9.6 | > 60 | > 60 | 452 | 51.5 |  |
| CCCCCn1cc(C(=O)NC23CC4CC(CC(C4)C2)C3)c(=O)cc1C(C)(C)C |  |  |  |  |  | 19.3 | fraction unbound [12]: 0.01; Papp A→B at 1 h, 10 µM [13]: 9.8 ×10⁻⁶ cm/s; inhibition at 10 µM [14]: 94.5%; remaining at 1 h, 1 µM [15]: 1%; microsomal CLint at 1 µM [16]: > 200 µL/min/mg |
| CCCCCn1cc(C(=O)NC23CC4CC(CC(C4)C2)C3)c(=O)c(I)c1C | 193 | 20.8 | > 60 | > 60 | 11.9 |  |  |
| CCCCCn1cc(C(=O)NC23CC4CC(CC(C4)C2)C3)c(=O)c(-c2ccc(C)cc2)c1C |  | > 1000 | > 60 | > 60 |  |  |  |
| Cc1cc(=O)c(C(=O)NC23CC4CC(CC(C4)C2)C3)cn1CCC1OCCO1 |  | > 1000 | > 60 | > 60 |  |  |  |
| CCCCCn1cc(C(=O)NCC2CC2)c(=O)cc1C |  | > 1000 | > 60 | > 60 |  |  |  |
| Cc1cc(=O)c(C(=O)NC23CC4CC(CC(C4)C2)C3)cn1CCCC(F)(F)F | > 1000 | 0.28 | > 60 | > 60 | 17.3 | 65.1 | Ratio Ki [6]: > 3570 |
| C/C=C\n1cc(C(=O)NC23CC4CC(CC(C4)C2)C3)c(=O)cc1C |  | > 1000 | > 60 | > 60 |  |  |  |
| Cc1cc(=O)c(C(=O)NC23CC4CC(CC(C4)C2)C3)cn1CCC1CCOCC1 |  | 196 | > 60 | > 60 |  |  |  |
| CCCCCn1cc(C(=O)NC(C)C23CC4CC(CC(C4)C2)C3)c(=O)cc1C(C)(C)C (racemic) | 548 | 9 | > 60 | > 60 | 47.1 | 60 |  |
| CCCCCn1cc(C(=O)NCC23CC4CC(CC(C4)C2)C3)c(=O)cc1C(C)(C)C | > 1000 | 10.2 | > 60 | > 60 | 49.2 | 62.2 |  |
| CCCCCn1cc(C(=O)NC2CCCCC2)c(=O)cc1C | > 1000 | 24.4 | > 60 | > 60 | 49.9 | 74.9 | Ratio Ki [6]: > 10 |
| Cc1cc(=O)c(C(=O)NC23CC4CC(CC(C4)C2)C3)cn1CC1CCOCC1 | > 1000 | 24.1 | > 60 | > 60 | 47.4 | 66.3 | Ratio Ki [6]: > 10 |
| CCCCCn1cc(C(=O)Nc2ccccc2)c(=O)cc1C |  | > 1000 | > 60 | > 60 |  |  |  |
| CCCCCn1cc(C(=O)NC23CC4CC(CC(C4)C2)C3)c(=O)c(-c2ccccc2)c1C |  | 189 | > 60 | > 60 |  |  |  |
| CCCCCn1cc(C(=O)NC23CC4CC(CC(C4)C2)C3)c(=O)c(-c2ccc(CC)cc2)c1C | > 1000 | 54.3 | > 60 | > 60 | 39.9 |  |  |
| CCCCCn1cc(C(=O)NC23CC4CC(CC(C4)C2)C3)c(=O)c(-c2cccc(C#N)c2)c1C |  | > 1000 | > 60 | > 60 |  |  |  |
| COCCCn1cc(C(=O)NC23CC4CC(CC(C4)C2)C3)c(=O)cc1C |  | > 1000 | > 60 | > 60 |  |  |  |
